Source: PubChem BioAssay
Sampled rows, rich in hits. Any-hit rate of the full collection: about 2.2%.
PMI act hi M6P – increases human PMI activity with near-saturating mannose 6-phosphate; P34949; 190,000 tested, 0.34% active; activation factor at 20 µM; coupled PMI enzyme assay, resazurin fluorescence, 20 min; hits give high values; 1 = untreated enzyme, 0 = substrate-free blank;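 active = activation factor of 2 or more at 20 µM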
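Material: human phosphomannose isomerase with PGI, G6PDH, diaphorase coupling enzymes / Reagent: Man-6-P substrate 1.0 mM / Dosing: single compound dose of 20 µM, 1% DMSO final / Incubation: enzyme reaction with compound 20 min at room temperature / Signal: resorufin fluorescence (Ex 544/Em 590 nm) from resazurin via diaphorase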
G6PDH CS – counter-screen for G6PDH assay hits: L. mesenteroides G6PDH inhibition; 200,000 tested, 0.12% active; AID 1020; Purified L. mesenteroides G6PDH, diaphorase/resazurin coupled fluorescence, 45 min; inhibition, % at 5 µM; in the data active = inhibition above about 50%
Diaphorase act – diaphorase activation or chemical reduction counter-screen | Diaphorase/resazurin coupled assay, resorufin fluorescence, 16 min; hits give high values; 1 = vehicle wells, 0 = NADH-free wells | activation factor at 20 µM | 190,000 tested, 0.005% active | AID 1229;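 active = diaphorase activity raised at least twofold by the compound at 20 µM; inactive = activation factor below 2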
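Test system: Clostridium kluyveri diaphorase, purified enzyme; input: enzyme 0.07 U/mL final; buffer or medium: 50 mM HEPES pH 7.4 with 4.542 mM MgCl2, 0.005% Tween 20; also added: 0.114 mM NADH and 0.1 mM resazurin, final amounts; schedule: 16 min enzyme reaction, ambient temperature; technique: fluorescence of resorufin, 544 nm excitation, 590 nm emission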
PMI activator – increases human mannose-6-phosphate isomerase activity; activation factor at 20 µM; 190,000 tested, 0.005% active; purified human PMI, coupled resazurin fluorescence, 20 min; hits give high values; 1 = vehicle control, 0 substrate-free wells; P34949;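 active = activation factor of 2 or more at 20 µM, relative to plate controls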
ROMK mod – modulators of human ROMK potassium channel. P48048. Tet-inducible ROMK, thallium flux fluorescence; actives lie on both sides. B-score at 10 µM. 130,000 tested, 2% active;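 active = signal ratio slope over the read window, or its plate-corrected B-score, at least 3 SD from the plate mean, either direction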;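 note: B-score of the F/F0 ratio slope over 7 to 12 s after thallium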
Target sequence (P48048 whole entry, looked up): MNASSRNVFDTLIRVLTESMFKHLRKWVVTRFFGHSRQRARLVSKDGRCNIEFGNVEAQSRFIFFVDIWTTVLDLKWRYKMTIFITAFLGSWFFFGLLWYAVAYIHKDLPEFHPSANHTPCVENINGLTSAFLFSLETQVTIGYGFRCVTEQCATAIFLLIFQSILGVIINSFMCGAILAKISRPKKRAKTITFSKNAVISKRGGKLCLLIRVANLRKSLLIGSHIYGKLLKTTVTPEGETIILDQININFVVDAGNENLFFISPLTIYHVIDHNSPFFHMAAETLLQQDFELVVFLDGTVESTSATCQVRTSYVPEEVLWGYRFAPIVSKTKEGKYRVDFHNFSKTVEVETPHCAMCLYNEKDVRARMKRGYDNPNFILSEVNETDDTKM
Diaphorase inh – inhibits diaphorase or chemically oxidizes, flagging diaphorase assay artifacts; diaphorase resazurin-to-resorufin fluorescence, NADH, 16 min; bacterial (C. kluyveri) enzyme, not human; inhibition, % at 20 µM; 190,000 tested, 0.69% active; AID 1217;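 active = primary screen inhibition at 20 µM above a set limit, cut at about 50% in these data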;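 note: plate controls were DMSO with full reaction for no effect and wells lacking NADH for full effect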
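Assay system: diaphorase enzyme from Clostridium kluyveri. Quantity: enzyme working solution with 0.14 U/mL diaphorase. Schedule: reaction incubation of 16 min at room temperature. Technique: resorufin fluorescence, excitation 544 nm, emission 590 nm. Controls: No-NADH positive control and DMSO neutral control.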
Starred values were filed as active, the others as inactive; x = not tested or not shown.

SMILES	PMI act hi M6P	G6PDH CS	Diaphorase act	PMI activator	ROMK mod	Diaphorase inh
CN1CCN(c2cc(C(F)(F)F)nc3ccc(F)cc23)CC1	x	x	x	x	0.552	x
Cc1ccc(-c2csc3nc[nH]c(=S)c23)cc1C	1.1	4.4	0.4	1	x	58.9*
CS(=O)(=O)c1nc(S(=O)(=O)c2ccc(Cl)cc2)c(NCc2ccccn2)s1	1.1	-1.6	0.9	1.2	0.559	8.3
O=C(/C=C/c1ccccc1)CC(O)(c1ccccc1)C(F)(F)C(F)F (centres undefined)	1	-3.0	0.9	0.9	-0.357	13.6
CCCc1nc2c(=O)n(C)c(=O)nc-2n(C)n1	0.4	56.3*	0.5	0.6	x	46.5
Cc1oc2c(O)c(O)ccc2c(=O)c1-c1cnn(-c2ccccc2)c1	0.6	14.9	0.3	0.2	-0.108	70.0*
CC1=C/C(=N\OS(=O)(=O)c2ccccc2)C(C(C)C)=CC1=O	0.1	39.8	0	0.2	-0.183	101.3*
CC(=O)c1ccc(NC(=S)NCc2cccnc2)cc1	1	7.8	1.1	1.1	-0.244	-13.9
COc1cc(/C=N/Nc2cccc(C)c2)ccc1OC(=O)c1cccs1	2.1*	-14.0	0.7	1.4	0.566	26.1
CCN(CC)CCNC(=O)CSc1c2c(nc3cc(Cl)ccc13)CCCC2	0.4	5.9	0.5	0.7	x	53.3*
NC1=Nc2cccc3cccc1c23	0.4	14.8	0.9	0.9	-1.18	12.6
c1ccc(-c2nnc(CN3CCC4(CC3)OCCO4)o2)cc1	0.9	-11.2	0.9	0.9	0.023	12.3
O=C(Nc1nc(-c2cccnc2)cs1)c1ccccc1[N+](=O)[O-]	1	5.3	1	1	x	-2.8
O=C1CCN(C(=O)Nc2ccccc2Cl)N1	2.2*	5.8	1	1.4	x	-1.4
O=C(/C=C/NCC(=O)c1ccccc1)c1ccc(Br)cc1	2.1*	-10.3	0.9	1.6	x	5.1
CC(=O)Oc1ccc(C(=O)[C@H]2[C@H]3C(=O)N(c4ccc5ccccc5c4)C(=O)[C@H]3[C@@H]3C=CC=NN32)cc1	2.1*	1.1	0.8	1.6	x	24.9
CC(C)N=c1scc(-c2cccs2)n1/N=C/c1ccc(O)c(O)c1O	0.4	-10.8	0.3	0.2	0.913	65.7*
CC(=O)c1cc2c(O)c(O)ccc2o1	0.3	54.5*	0.3	0.2	x	73.5*
COc1cc2c(cc1OC)CN(Cc1cc(=O)oc3cc(C)c(Cl)cc13)CC2	2.3*	-3.2	0.9	1.7	-0.453	11.8
CS(=O)(=O)N1CCC(C(=O)Nc2cccc([N+](=O)[O-])c2)CC1	1	17.3	1	0.9	0.0173	-0.9
N=c1c2c(-c3ccccc3)c(-c3ccccc3)n(Cc3ccco3)c2ncn1Cc1ccco1	0.9	5.0	1	0.9	x	-2.4
O=C(O[C@@H]1Cc2c(O)cc(O)cc2O[C@@H]1c1cc(O)c(O)c(O)c1)c1cc(O)c(O)c(O)c1	0.7	5.4	0.3	0.3	x	74.1*
Cn1c(N)c(C(=O)COC(=O)CCCOc2ccc(Cl)cc2Cl)c(=O)n(C)c1=O	0.9	-6.6	0.8	0.9	1.76	18.4
COc1cc(/C=N/Nc2cccc(C)c2)cc(Br)c1O	2.4*	1.9	0.8	1.7	-1.48	18.9
CC(Nc1cccc2ccccc12)C(=O)N/N=C/c1ccc([N+](=O)[O-])cc1 (centres undefined)	0.6	-1.3	0.8	0.8	-1.16	16.8
c1csc(C2CCCN2c2nc3nonc3nc2NC2CC2)n1 (centres undefined)	0.8	7.6	0.9	1	x	12.0
Cc1cc(C)c2c(N)c(C(=O)N3CCCCCC3)sc2n1	2.3*	0.5	0.9	1.8	x	5.6
CCN1/C(=C/c2ccc3cccc(C)c3[n+]2CC)Sc2ccccc21	1.1	-5.5	1.2	1	x	-20.7
Nc1ccc(N2CCCCC2)cc1N1CCCCC1	0.5	6.1	0.4	0.4	x	57.2*
